EBV gp42 block: EBV gp42 inhibition; AID 1085; Q1HVG2; inhibition, % (tested at 21.74 µM); hit rate 0.42% among 220,000; Fluorescence polarization binding assay, mP read-out; in the data active = inhibition above about 50%
Runt-CBFb FRET: blocks binding of human RUNX1 Runt domain to CBFb; Q01196+Q13951; Cerulean-Runt/Venus-CBFb FRET ratio 530/480, 1 h; inhibition, % at 20 µM; hit rate 0.46% among 220,000;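 active = inhibition over about 50% at 20 µM in the single-dose screen, limit read from the data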;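 note: 0% = DMSO wells and 100% = excess unlabeled CBFb competitor control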
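test system = Cerulean-Runt domain fusion protein, energy donor | probe or stimulus = Venus-CBFb binding partner, 100 nM | incubation = two 1 h room-temperature incubations shielded from light | detection = fluorescence energy transfer, 422 nm excitation, 530/480 nm emission | measure = loss of energy transfer signal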
MEX-5 binding: C. elegans MEX-5 TCR-2 RNA binding activity; Q9XUB2; MEX-5/FITC-TCR2 RNA binding, fluorescence polarization; hits give low values; activity score (negative = inhibition of binding), % at 10 µM; hit rate 0.38% among 300,000; AID 1832;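 active = inhibition past about -25% in most replicates, and total fluorescence under double the plate's negative control median, limit read from the data; inconclusive = replicates evenly split on the limit, or fluorescence at least double controls; inactive = too little inhibition in most replicates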;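 note: 0% = DMSO and -100% = 5 µM competing unlabeled TCR2 RNA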
Target sequence (Q9XUB2 whole entry, looked up): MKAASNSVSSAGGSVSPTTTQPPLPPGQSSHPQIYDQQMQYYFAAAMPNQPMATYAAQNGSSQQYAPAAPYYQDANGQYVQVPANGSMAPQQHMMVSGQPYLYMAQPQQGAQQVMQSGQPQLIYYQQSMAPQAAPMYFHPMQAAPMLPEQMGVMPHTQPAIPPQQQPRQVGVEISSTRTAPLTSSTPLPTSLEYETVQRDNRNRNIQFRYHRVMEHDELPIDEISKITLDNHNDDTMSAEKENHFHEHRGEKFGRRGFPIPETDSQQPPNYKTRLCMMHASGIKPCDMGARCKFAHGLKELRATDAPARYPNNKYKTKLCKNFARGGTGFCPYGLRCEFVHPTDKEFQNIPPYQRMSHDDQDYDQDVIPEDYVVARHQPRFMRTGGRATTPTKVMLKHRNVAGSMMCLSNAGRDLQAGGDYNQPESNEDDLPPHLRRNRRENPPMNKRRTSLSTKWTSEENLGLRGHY
LANA-H2A inh: blocks KSHV LANA binding to histone H2A/H2B; Q9QR71; cell-free LANA-H2A/H2B peptide, fluorescence polarization; inhibition, % (no concentration beside the values); hit rate 0.6% among 320,000; in the data active = inhibition mostly above about 10%, no sharp cut-off; inactive = mostly below about 6.7%
RanGTP-Imp inh: inhibitors of RanGTP-importin-beta interaction, primary screen, biochemical, FRET, CFP-Ran, YFP-importin-beta, homogeneous. hit rate 1.1% among 300,000. inhibition, % (concentration not given with the values). cell-free CFP-Ran/YFP-importin-beta FRET ratio;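 active = more than half of the replicate wells show a fall in the fluorescence ratio signal beyond about 16%, limit read from the data, passing the limit was not always enough; inconclusive = exactly half of the replicate wells pass the set limit; inactive = fewer than half of replicates pass the limit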;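 note: 0% = DMSO wells and 100% = Ran loaded with GDP instead of GTP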
Runt-SMMHC FRET: Runt domain-CBFb-SMMHC interaction inhibition. hit rate 0.74% among 220,000. Cerulean-Runt/Venus-CBFb-SMMHC FRET ratio 530/480, 1 h. Q01196+Q13951. inhibition, % at 20 µM;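 active = mean inhibition across duplicate retests at 20 µM reaching about 50%, limit read from the data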;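 note: 0% = DMSO wells and 100% = wells with excess untagged CBFb-SMMHC; inhibitors lower the FRET ratio by blocking Runt binding to CBFb-SMMHC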
Numbers without * were called inactive; ? = inconclusive; . = no result shown; + = active, no number. Sampled rows, rich in hits. Any-hit rate of the full collection: about 2.4%.

SMILES	EBV gp42 block	Runt-CBFb FRET	MEX-5 binding	LANA-H2A inh	RanGTP-Imp inh	Runt-SMMHC FRET
COc1cc2sc3ccc(C#Cc4ccc(N)cc4)cc3c(=O)c2cc1OC	.	.	0	-5	5	.
Cc1cccc(N(C(=O)CCC(=O)Nc2cc(C)on2)C(C(=O)NC2CCCC2)c2ccccc2)c1 (configuration not stated)	.	.	3	-5	-4	.
Cc1cc[n+]2n1CC(O)C2 (configuration not stated)	-24	2	0	-1	0	-5
COc1ccc(-c2cn(Cc3ccc(C)cc3)nn2)cc1	.	.	3	-9	-2	.
CC12CCC(C/C1=N/O)C2(C)CBr (configuration not stated)	-18	0	1	2	1	-1
CC(=O)Oc1cccc(/C=c2\sc3nc(-c4ccco4)nn3c2=O)c1	-16	22	-5	-3	4	6
CCCCOC(=O)c1ccc(-c2ccc(/C=N/NC(=S)NCC)o2)cc1	-22	3	0	2	43*	9
S=C(NCCN1CCOCC1)NC1CCCCC1	-8	-1	0	0	5	-1
CCc1nnc(NC(=O)c2sc3nc4c(cc3c2N)CCCCCC4)s1	-3	30	-3	7	8	61*
Cn1c(=O)c2[nH]c(N=NNc3ccccc3F)nc2n(C)c1=O	-7	0	-34*	1	2	-5
COc1ccc(CCNC(=O)CS(=O)Cc2nc(-c3ccccc3Cl)oc2C)cc1OC (configuration not stated)	.	.	0	17*	-1	.
CCN(CC)CCCN1C=C2C(=O)C(C)(OC(=O)CCc3ccccc3)C(=O)C=C2C=C1c1ccc(C#N)cc1 (configuration not stated)	14	36	-3	0	0	51*
CCC1=NN2C(=N)/C(=C\c3cccn3-c3ccc(Br)cc3)C(=O)N=C2S1	59*	.	7	.	-3	-4
CC1(C)Cc2c(sc(NC(=O)c3ccc(S(=O)(=O)N4CCCCCC4)cc3)c2C(N)=O)C(C)(C)N1	.	.	2	1	-1	.
N=c1c(C(=O)NCC2CCCO2)cc2c(=O)n3ccccc3nc2n1Cc1ccccc1 (configuration not stated)	.	.	0	-2	180*	.
CCOc1ccccc1NS(=O)(=O)c1ccc2[nH]c(=O)ccc2c1	.	.	-1	1	8	.
Cc1cc2sc3ccccc3c(=O)c2c(C)c1O	-7	-23	-4	-1	?	-73
CC(C)c1c(C(=O)N/N=C/c2ccc(OCc3ccccc3)cc2)nnn1-c1nonc1N	.	.	-3	-3	+	.
O=C(CSc1nc(Cc2ccccc2)nc2ccccc12)c1ccc2c(c1)OCCO2	-8	11	0	8	?	32
CSc1ncccc1C(=O)N1CCCC(CCC(=O)NCc2ccc(F)c(F)c2)C1 (configuration not stated)	-5	1	0	14*	2	3
CC1CCCC(NC(=O)COC(=O)[C@@H](NC(=O)c2ccco2)C(C)C)C1C (some centres not stated)	-5	-2	0	4	0	2
CC(C)NC(=S)n1cc(C(=O)c2cc(Cl)cc(Cl)c2O)cn1	.	.	-2	-1	21*	.
O=C1NN(c2ccc(Br)cc2)C(=O)/C1=C\c1ccc(O)cc1O	.	.	-4	5	142*	.
C[C@H](NC(=O)C1CCN(S(=O)(=O)c2ccccc2)CC1)C(=O)NCc1ccc(Cl)c(Cl)c1	.	.	-1	-3	3	.
O=C(Nc1cccc([N+](=O)[O-])c1)c1[nH]ncc1Cl	-5	-2	-1	-1	?	-3
SMILES	EBV gp42 block	Runt-CBFb FRET	MEX-5 binding	LANA-H2A inh	RanGTP-Imp inh	Runt-SMMHC FRET
CNC(=O)NC(=O)C(OC(=O)Cc1cccc(C(F)(F)F)c1)c1ccccc1 (configuration not stated)	.	.	3	0	0	.
CCOc1cc(OCC)c(C(C)=O)cc1OCC	.	.	.	0	.	.
CSc1nc(SCCO)c2sc3nc(-c4ccco4)c4c(c3c2n1)CC(C)(C)OC4	18	-12	1	.	4	-46
Oc1ccc(-c2cn3c(n2)SCC3)cc1	-24	12	0	4	?	6
COc1ccc(CCNC(=O)C(=O)NCC2CCCO2)cc1 (configuration not stated)	-19	-2	2	2	1	-3
COc1ccccc1C(=O)NCC(=O)NNc1ncnc(N)c1[N+](=O)[O-]	-17	0	-3	-2	-1	-2
CCS(=O)(=O)N1CCC(C(=O)Nc2ccc3c(c2)CCC3)CC1	.	.	1	-1	-2	.
Cc1cc(C)c2c(=O)n(CC(=O)NC3CCCC3)sc2n1	-15	2	2	0	-2	53*
CC(=O)N/N=C/c1cc(C(C)C)cc(/C=N/NC(C)=O)c1O	71*	-82	-3	3	-182	86
CC(=O)N1CCC(N2CCN(c3ccccc3F)CC2)CC1	-10	3	-1	17*	-13	4
CCOC(=O)c1c(-c2ccc(C)o2)csc1NC(=S)NC(=O)c1cccs1	-15	37	-34*	-5	-3	26
O=C(CN1C(=O)S/C(=C\c2ccccn2)C1=O)Nc1ccccc1	.	.	.	-4	.	.
CC(C)N1CCc2c(sc(NC(=O)c3ccc(S(=O)(=O)N4CCCCC4C)cc3)c2C(N)=O)C1 (configuration not stated)	.	.	-20	-12	107*	.
Cc1c(Br)c(=O)oc2c(C)c(O)ccc12	2	48	0	0	33*	73*
COc1ccc2nc(-c3ccco3)c(-c3ccco3)nc2c1	37	6	-10	-1	54*	-22
C=CCn1c(NS(=O)(=O)c2ccccc2)c(S(=O)(=O)c2ccc(C)cc2)c2nc3ccccc3nc21	18	1	1	1	76*	4
O=S(=O)(c1cccc(-c2cn3ccccc3n2)c1)N1CCCCC1	.	.	-2	18*	?	.

Bioassay records (PubChem)
